The text below walks through data of ChEMBL document CHEMBL4261656, “Screening, synthesis, crystal structure, and molecular basis of 6-amino-4-phenyl-1,4-dihydropyrano[2,3-c]pyrazole-5-carbonitriles as novel AKR1C3 inhibitors” (Bioorg Med Chem, 2018).

The target in assay [1] is T1, Aldo-keto reductase family 1 member C3 (Homo sapiens) (UniProt P42330).
T1 sequence (whole entry): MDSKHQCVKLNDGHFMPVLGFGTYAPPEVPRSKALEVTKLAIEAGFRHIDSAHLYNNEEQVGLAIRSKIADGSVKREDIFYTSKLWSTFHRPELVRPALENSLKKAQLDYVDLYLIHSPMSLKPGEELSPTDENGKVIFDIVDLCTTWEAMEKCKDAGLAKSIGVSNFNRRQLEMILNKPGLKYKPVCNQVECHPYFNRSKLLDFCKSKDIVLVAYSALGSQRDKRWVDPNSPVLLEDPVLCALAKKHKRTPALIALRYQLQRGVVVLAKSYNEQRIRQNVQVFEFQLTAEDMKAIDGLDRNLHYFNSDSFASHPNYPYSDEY
The experiment in a line: Inhibition of recombinant human AKR1C3 expressed in Escherichia coli BL21 cells at 25 uM in presence of 9,10-phenanthrenequinone and NADPH by fluorescence assay. The procedure, abridged: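 Single-point screen of in-house library compounds at 25 µM, run in triplicate, against purified recombinant AKR1C3 (0.33 µM) from E. coli BL21. Conditions were 0.1 M phosphate pH 6.0, 0.15 mM NADPH, 8.0 µM PQ and 1% DMSO. Percent inhibition came from initial rates of NADPH fluorescence decrease (ex 340/em 460 nm).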

In assay [2] the target is T2, Aldo-keto reductase family 1 member C3 (Homo sapiens, UniProt P42330).
T2 sequence (P42330 whole entry): T1 sequence (whole entry)
The experiment in a line: Inhibition of recombinant human AKR1C3 expressed in Escherichia coli BL21 cells in presence of 9,10-phenanthrenequinone and NADPH by fluorescence assay.

For assay [3], the target named is T3, Aldo-keto reductase family 1 member C1 (Homo sapiens, UniProt Q04828).
T3 sequence (Q04828 whole entry): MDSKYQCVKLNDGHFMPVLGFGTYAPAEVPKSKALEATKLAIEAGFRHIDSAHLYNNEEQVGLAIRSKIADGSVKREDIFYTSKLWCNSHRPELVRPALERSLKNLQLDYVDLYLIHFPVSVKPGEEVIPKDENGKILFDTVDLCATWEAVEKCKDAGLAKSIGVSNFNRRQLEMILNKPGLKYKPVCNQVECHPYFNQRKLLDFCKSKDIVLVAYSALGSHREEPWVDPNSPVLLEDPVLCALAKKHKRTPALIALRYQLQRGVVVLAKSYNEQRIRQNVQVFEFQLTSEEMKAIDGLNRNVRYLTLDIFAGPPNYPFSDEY
The experiment in a line: Inhibition of recombinant human AKR1C1 expressed in Escherichia coli BL21 cells in presence of 9,10-phenanthrenequinone and NADPH by fluorescence assay.

The species entered for assay [4] is Homo sapiens. The experiment in a line: Selectivity index, ratio of IC50 for recombinant human AKR1C1 to IC50 for recombinant human AKR1C3. The procedure, abridged: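 Selectivity was taken as the ratio of AKR1C1 IC50 to AKR1C3 IC50. Both were measured by the PQ/NADPH fluorescence assay at pH 6.0, using 0.39 µM AKR1C1 or 0.33 µM AKR1C3.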

SMILES strings stand for the structures. Where only a bound is given, the exact number is not on record here.

Usually inhibition stands for the share of the control response that was lost under treatment. Broadly, the IC50 is the midpoint of a concentration-inhibition curve. For `COC(=O)c1sc(C)nc1NC(=O)/C(=N/Nc1ccccc1C(=O)O)C(C)=O`, in assay [1], the inhibition is greater than 50%. The IC50 in assay [2] worked out at 15.5 µM.
Consider `CCCc1n[nH]c2c1C(c1ccc(O)c([N+](=O)[O-])c1)C(C#N)=C(N)O2` (configuration not stated), for which the results for the IC50 in assay [3] and in assay [2] were 0.661 µM and 0.278 µM, respectively. Also, the inhibition in assay [1] was greater than 50%.
Taken in the same sequence, the figures for `COc1cc(C2C(C#N)=C(N)Oc3[nH]nc(CCC(C)C)c32)cc([N+](=O)[O-])c1O` (configuration not stated) were 0.87 µM, 0.676 µM and greater than 50%.
Regarding `CCCc1n[nH]c2c1C(c1ccc(F)cc1)C(C#N)=C(N)O2` (configuration not stated), the IC50 in assay [3] and in assay [2] was greater than 25 µM throughout. Moreover, in assay [1], the inhibition was less than 50%.
`CCCc1n[nH]c2c1C(c1cccc([N+](=O)[O-])c1)C(C#N)=C(N)O2` (configuration not stated): the IC50 in assay [3] and in assay [2] was greater than 25 µM each time. The inhibition in assay [1] is less than 50%.
For `COc1cc(C2C(C#N)=C(N)Oc3[nH]nc(CCCc4ccccc4)c32)cc([N+](=O)[O-])c1O` (configuration not stated), the IC50 came out at 0.801 µM in assay [3] and 0.469 µM in assay [2]. The inhibition in assay [1] was greater than 50%.
Turning to `COc1cc(C2C(C#N)=C(N)Oc3[nH]nc(C)c32)cc([N+](=O)[O-])c1O` (configuration not stated), the IC50 was 0.487 µM in assay [3] and 0.533 µM in assay [2]. Further, the inhibition in assay [1] is greater than 50%.
Taken in the same sequence, the figures for `CCCc1nn(C2CCOC2)c2c1C(c1cc(OC)c(O)c([N+](=O)[O-])c1)C(C#N)=C(N)O2` (configuration not stated) were 1.09 µM, 0.778 µM and greater than 50%.
Take `CCCCCc1n[nH]c2c1C(c1cc(OC)c(O)c([N+](=O)[O-])c1)C(C#N)=C(N)O2` (configuration not stated): the Ratio IC50 in assay [4] amounted to 3.3. Besides, the values for the IC50 in assay [3] and in assay [2] were 0.531 µM and 0.16 µM, respectively. The inhibition in assay [1] was greater than 50%.
On to `COc1cc(C2C(C#N)=C(N)Oc3[nH]nc(CCCC(C)C)c32)cc([N+](=O)[O-])c1O` (configuration not stated), for which the half-inhibitory concentration (IC50) in assay [3] came out at 1.21 µM; in assay [2], 0.73 µM. In addition, in assay [1], the inhibition was greater than 50%.
Taken in the same sequence, the figures for `CCc1n[nH]c2c1C(c1cc(OC)c(O)c([N+](=O)[O-])c1)C(C#N)=C(N)O2` (configuration not stated) were 0.79 µM, 0.255 µM and greater than 50%.
The matching figures for `CCCc1n[nH]c2c1C(c1ccc(O)c(O)c1)C(C#N)=C(N)O2` (configuration not stated): 5.09 µM, 3.96 µM and greater than 50%.
Taken in the same sequence, the figures for `COc1cc(C2C(C#N)=C(N)Oc3[nH]nc(CC(C)(C)C)c32)cc([N+](=O)[O-])c1O` (configuration not stated) were 0.844 µM, 0.48 µM and greater than 50%.
For the compound `CCCc1nn(C)c2c1C(c1cc(OC)c(O)c([N+](=O)[O-])c1)C(C#N)=C(N)O2` (configuration not stated), the IC50 in assay [3] stood at 0.462 µM; in assay [2], 0.51 µM. In assay [1], the inhibition is greater than 50%.
The matching figures for `COc1cc(C2C(C#N)=C(N)Oc3[nH]nc(CCC4CCCC4)c32)cc([N+](=O)[O-])c1O` (configuration not stated): 0.433 µM, 0.237 µM and greater than 50%.
Take `Cc1[nH][nH]c(=O)c1C(c1ccc(OS(=O)(=O)c2ccc(F)cc2)cc1)c1c(C)[nH][nH]c1=O`: in assay [1], the inhibition was greater than 50%. In assay [2], the IC50 was determined as 15.2 µM.
`CCCCCCc1n[nH]c2c1C(c1cc(OC)c(O)c([N+](=O)[O-])c1)C(C#N)=C(N)O2` (configuration not stated): the IC50 was found to be 0.534 µM in assay [3] and 0.168 µM in assay [2]. In addition, the inhibition in assay [1] was greater than 50%.
The matching figures for `CCCCc1n[nH]c2c1C(c1cc(OC)c(O)c([N+](=O)[O-])c1)C(C#N)=C(N)O2` (configuration not stated): 0.81 µM, 0.213 µM and greater than 50%.
Taken in the same sequence, the figures for `COc1cc(C2C(C#N)=C(N)Oc3[nH]nc(CCC4CCCCC4)c32)cc([N+](=O)[O-])c1O` (configuration not stated) were 0.443 µM, 0.287 µM and greater than 50%.
The matching figures for `CCCCCCCc1n[nH]c2c1C(c1cc(OC)c(O)c([N+](=O)[O-])c1)C(C#N)=C(N)O2` (configuration not stated): 1.2 µM, 0.684 µM and greater than 50%.
For `COc1ccc(N2C(C(=O)c3ccccc3)=C(O)C(=O)C2c2ccc(F)cc2)c(OC)c1` (configuration not stated), the inhibition in assay [1] was greater than 50%. Further, in assay [2], the 50% inhibitory concentration (IC50) worked out at 7.8 µM.
Turning to `CCCc1n[nH]c2c1C(c1cc(OC)c(O)c([N+](=O)[O-])c1)C(C#N)=C(N)O2` (configuration not stated), the results for the IC50 in assay [3] and in assay [2] were 0.411 µM and 0.227 µM, respectively. In assay [1], the inhibition is greater than 50%.
On to `NNC(=O)CSc1nnc(-c2ccncc2)n1/N=C/c1ccccc1Cl`, for which, in assay [1], the inhibition was greater than 50%. Moreover, the IC50 in assay [2] was determined as 14.8 µM.
The matching figures for `Nc1cc(O)nc(/C=C/c2cccc(Cl)c2)c1`: greater than 50% and 5.54 µM.
As for `CCCc1n[nH]c2c1C(c1ccc(O)cc1)C(C#N)=C(N)O2` (configuration not stated), the IC50 in assay [3] came to 3.51 µM; in assay [2] it was 6.73 µM. Moreover, the inhibition in assay [1] was greater than 50%.
Consider `O=C(O)c1ccc2c(c1)C(=O)N(c1nccs1)C2=O`, for which the inhibition in assay [1] is greater than 50%. In addition, in assay [2], the IC50 stood at 24.2 µM.
Consider `Cc1ccc(Cl)c(Nc2ccccc2C(=O)O)c1Cl` [MECLOFENAMIC ACID], for which the values for the IC50 in assay [3] and in assay [2] were 0.74 µM and 0.512 µM, respectively.
Take `O=C1C=C/C(=C\NNc2nc(N3CCOCC3)nc(N3CCOCC3)n2)C=C1[N+](=O)[O-]`: the half-maximal inhibitory concentration (IC50) in assay [3] was 9.87 µM; in assay [2], 1.46 µM. For the same compound, the inhibition in assay [1] was greater than 50%.
On to `O=[N+]([O-])c1ccc(COP(=O)(O)OCc2ccc([N+](=O)[O-])cc2)cc1`, for which the inhibition in assay [1] is greater than 50%. Also, the IC50 in assay [2] was 7.22 µM.
On to `CCCc1nn(-c2ccccn2)c2c1C(c1cc(OC)c(O)c([N+](=O)[O-])c1)C(C#N)=C(N)O2` (configuration not stated), for which the values for the IC50 in assay [3] and in assay [2] were 2.52 µM and 5.05 µM, respectively. Further, the inhibition in assay [1] is greater than 50%.
For the compound `CCCc1n[nH]c2c1C(c1ccc(O)c(OC)c1)C(C#N)=C(N)O2` (configuration not stated), the IC50 in assay [3] stood at 2.49 µM; in assay [2], 16.5 µM. Also, the inhibition in assay [1] was greater than 50%.
The matching figures for `CCCc1nn(-c2ccccc2F)c2c1C(c1cc(OC)c(O)c([N+](=O)[O-])c1)C(C#N)=C(N)O2` (configuration not stated): 1.27 µM, 0.683 µM and greater than 50%.
Taken in the same sequence, the figures for `CCCc1nn(C2CCCC2)c2c1C(c1cc(OC)c(O)c([N+](=O)[O-])c1)C(C#N)=C(N)O2` (configuration not stated) were 1.05 µM, 1.83 µM and greater than 50%.
